Results published in paper PMC3838201 (Circulation, 2013).
Where two headings read alike, the source gives them in different places.

Assays:
DDAH = DDAH (Homo sapiens, UniProt O94760); test: High throughput screen for DDAH inhibitors; format: biochemical; settings: primary hits of the screen of about 130,000 small molecules
Summary of the method: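 Purified recombinant human DDAH1 was used in a DDAH activity assay to screen a library of about 130,000 small molecules. Activity was monitored by colorimetric and fluorometric assays. Hits were compounds inhibiting DDAH by more than 30%. Primary hits were then validated with orthogonal colorimetric and fluorimetric activity assays.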

[1] = target: recombinant human DDAH1 (rhDDAH1) (Homo sapiens, UniProt O94760); test: Colorimetric microplate DDAH activity assay; format: biochemical
[2] = test system: human microvascular endothelial cells; test: Intracellular ADMA in human endothelial cells; format: cell-based; settings: 20 μM, 24 hours
Summary of the method: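 HMEC-1 microvascular endothelial cells in serum-free DMEM got test compound (20 μM final), a known DDAH1 inhibitor as control, or DMSO vehicle for 3 h. Medium was then switched to DMEM with 10% FBS, 4mM HEPES and penicillin/streptomycin (pH 7.6), 37°C/5% CO2, until 24 h. Cells were washed and lysed; protein measured by Coomassie; intracellular ADMA by ELISA. Duplicate experiments; unpaired t-test versus vehicle.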

[3] = test system: human saphenous vein segments; test: NOx release from human saphenous vein segments; settings: 24 hours; in the presence or absence of A23187 (0.5 μM); omeprazole 3–100 μM, L-257 100 μM
Summary of the method: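 Saphenous vein segments harvested during CABG surgery were rinsed in lactated Ringer's solution, cut into 0.5 cm pieces and held in endothelial cell medium. They were kept basal or stimulated with A23187 (0.5 μM) for 24 hours with test compound, a reference DDAH1 inhibitor or vehicle. Griess reaction measured total nitrite (NOx) in the conditioned medium. Duplicate experiments, mean ± SEM, one-way ANOVA with Bonferroni post-test versus vehicle.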

rhDDAH1 [4] = target: T1, rhDDAH1 (Homo sapiens, UniProt O94760); test: Reversibility study by inhibitor dilution; format: biochemical; settings: DDAH 30 μM pre-incubated with inhibitor, serially diluted
Summary of the method: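 DDAH (30 μM, 100-fold above the enzymatic assay concentration) was pre-incubated with test compound at three concentrations, then diluted. Recovery of enzymatic activity was read by fluorometric DDAH assay, with a known DDAH1 inhibitor as control.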

[5] = single oral dose of 30 mg, cited from earlier work
[6] = Serum ADMA levels in mice in vivo; set-up: species or system mouse; settings: C57BL/6J mice; 30 mg/kg/day subcutaneous; 5-week study period
mouse thoracic aorta = test: Vascular reactivity of isolated mouse thoracic aorta ex vivo; settings: aorta exposed for 24 hours
HMVECs [7] = test: Western blot of DDAH1 and DDAH2 expression in HMVECs; format: cell-based, human; settings: 3–100 μM for 24 hours
rhDDAH1 [8] = target: T1, rhDDAH1; test: Surface plasmon resonance enzyme-drug binding study; settings: 12.5–100 μM; rhDDAH1 amine coupled to CM5 chip; pH 6.5
Summary of the method: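 rhDDAH1 was purified with HEPES elution (10mM HEPES in PBS) to avoid competing amines, then amine-coupled to a CM5 chip. Test compound from a DMSO stock, or DMSO vehicle, was diluted in 100mM Na2HPO4, pH 6.5. It was passed over the chip at 4 concentrations (serial dilution, 12.5–100 μM). Binding was followed in real time as sensorgram peaks, in duplicate experiments.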

[9] = test system: primary human microvascular endothelial cells (HMVECs); test: Intracellular NOx in endothelial cells; format: cell-based; settings: 24 hours; lysates, normalized to total protein
Summary of the method: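 Primary HMVECs were exposed to vehicle or various concentrations of test compound for 24 h, with a selective DDAH1 inhibitor as control. Total nitrite (NOx) in cell lysates was measured by Griess reaction and normalized to total protein. Values come from duplicate experiments.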

HMVECs [10] = test: Western blot of eNOS and phospho-eNOS in HMVECs; format: cell-based, human; settings: HMVEC lysate, normalized to β-actin
Summary of the method: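 Endothelial cell lysates (20 μg) from cells exposed to test compound or vehicle were analysed by Western blot for total eNOS and phospho-eNOS. VEGF (50 ng/mL) served as positive control for eNOS phosphorylation. Bands were normalized to β-actin.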

[11] = IC50, 8 point concentration range 0.78–100 μM, Mean ± SEM, triplicate

T1 sequence (O94760 whole entry): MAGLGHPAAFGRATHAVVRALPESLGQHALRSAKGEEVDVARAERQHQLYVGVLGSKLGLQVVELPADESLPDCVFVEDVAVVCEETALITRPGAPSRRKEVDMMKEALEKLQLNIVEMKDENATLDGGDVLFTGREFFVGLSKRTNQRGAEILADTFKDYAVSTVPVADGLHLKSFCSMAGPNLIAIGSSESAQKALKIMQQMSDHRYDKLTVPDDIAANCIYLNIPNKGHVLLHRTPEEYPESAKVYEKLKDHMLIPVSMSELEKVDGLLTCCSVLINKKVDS
Sequence of recombinant human DDAH1 (rhDDAH1) (O94760 whole entry): as above
Sequence of DDAH (O94760 whole entry): as above

## COc1ccc2[nH]c([S+]([O-])Cc3ncc(C)c(OC)c3C)nc2n1 (stereo not shown) [Tenatoprazole, tenatoprazole]
DDAH
  inhibition of DDAH in high throughput screen: more than 30%
[1]
  IC50: 61 ± 1.5 µM

## COCCNC(N)=NCCC[C@H](N)C(=O)O [L-257]
[2]; control DDAH inhibitor
  effect on intracellular ADMA: increased ADMA
[3]
  NOx released from isolated human saphenous veins: significantly inhibited
rhDDAH1 [4]
  reversibility of inhibition of DDAH enzymatic activity upon dilution: complete reversibility upon dilution

## COc1ccnc(C[S+]([O-])c2nc3ccc(OC(F)F)cc3[nH]2)c1OC (stereo not shown) [Pantoprazole, pantoprazole]
DDAH
  inhibition of DDAH in high throughput screen: more than 30%

## COc1ccc2nc([S@@+]([O-])Cc3ncc(C)c(OC)c3C)[nH]c2c1 [Esomeprazole, esomeprazole]
[2]
  increase of intracellular ADMA compared to vehicle control: ~ 30%
[1]; [11]
  IC50: 52 ± 5 µM

## Cc1c(OCC(F)(F)F)ccnc1C[S+]([O-])c1nc2ccccc2[nH]1 (stereo not shown) [Lansoprazole, lansoprazole]
[2]
  increase of intracellular ADMA compared to vehicle control: ~ 30%
DDAH
  inhibition of DDAH in high throughput screen: more than 30%
[5]; read-out: maximum plasma concentration (Cmax)
  Cmax: 2 to 6 µM
[5]
  time to maximum plasma concentration: ≤ 3 h
[6]
  increase of serum ADMA compared to vehicle control: about 20%

## COc1ccc2[nH]c([S+]([O-])Cc3ncc(C)c(OC)c3C)nc2c1 (stereo not shown) [Omeprazole, omeprazole]
Mouse thoracic aorta
  contraction to phenylephrine (PE): enhanced the contraction to phenylephrine
  endothelium independent vasorelaxation to sodium nitroprusside: did not effect
  relaxation to acetylcholine (ACh): blunted the relaxation to acetylcholine
[3]
  NOx released from isolated human saphenous veins: significantly inhibited
DDAH
  inhibition of DDAH in high throughput screen: more than 30%
rhDDAH1 [4]
  reversibility of inhibition of DDAH enzymatic activity upon dilution: rapid and almost complete reversibility
[1]; [11]
  IC50: 58 ± 5 µM
[1]; IC50, IC50 value used to set the concentrations of the reversibility study
  IC50: ~60 µM
HMVECs [7]
  protein expression of DDAH1 and DDAH2: neither regulated the expression of DDAH1 nor that of DDAH2
rhDDAH1 [8]
  binding to DDAH (SPR sensorgram): direct interaction between the PPI and DDAH
[9]
  levels of nitrogen oxides (NOx) in cultured endothelial cells: dose-dependently reduced
HMVECs [10]
  expression of total eNOS and active eNOS (phospho-eNOS): downregulated
